From PubChem
PHOSPHO1 inh = PubChem AID 1565; recombinant PHOSPHO1, absorbance phosphatase assay; Phosphoethanolamine/phosphocholine phosphatase (Homo sapiens), Q8TCT1; inhibition, % at 13.3 µM; hit rate 1.1% among 290,000; in the data active = inhibition above about 60%
KCNK3 block = human KCNK3 channel inhibitors, primary screen, CHO cells, FluxOR thallium flux, B-score | Potassium channel subfamily K member 3 (Homo sapiens), O14649 | FluxOR fluorescence; active compounds read low | B-score at 10 µM | hit rate 0.84% among 340,000 | AID 602410, 2012;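 active = B-score under library mean minus 4 SD, starting fluorescence ratio at most library mean plus 5 SD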;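 note: more negative B-score means stronger inhibition of thallium flux through KCNK3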
KCNQ1 inh = inhibitors of human KCNQ1 channel, primary screen, cell-based, thallium flux, high-throughput; Potassium voltage-gated channel subfamily KQT member 1 (Homo sapiens), P51787; B-score at 10 µM; hit rate 1.3% among 310,000; CHO-K1 KCNQ1, FluxOR thallium flux fluorescence; active compounds read high; AID 2642, 2010;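 active = compounds whose thallium flux B-score, printed positive for inhibition, exceeds three library SD while starting fluorescence stays within three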;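 note: channel opened by potassium depolarization with thallium stimulus after 20 min compound exposure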
KCNQ1 pot = potentiators or activators of KCNQ1 channel, primary screen, cell-based, thallium flux, high-throughput; Potassium voltage-gated channel subfamily KQT member 1 (Homo sapiens), P51787; CHO-K1 KCNQ1, thallium flux FluxOR fluorescence; active compounds read high; B-score at 10 µM; hit rate 0.35% among 310,000;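 active = fluorescence ratio B-score, a plate-corrected score, at least three library SD, with initial intensity B-score within 5 SD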
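Schedule – 37 °C overnight plating, 90-min dark dye load, 20-min compound pretreatment · System – stable KCNQ1 CHO-K1 line · Probe or stimulus – thallium- and potassium-containing depolarizing buffer · Measured by – kinetic FluxOR fluorescence, 10 s baseline plus 110 s post-stimulus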
hERG protect = hERG rescue from dofetilide block, primary screen, cell-based, CHO-hERG, FluxOR thallium flux, dofetilide IC70. activation (rescue from dofetilide block), less the hit threshold, % at 10 µM. hit rate 0.51% among 310,000. Voltage-gated inwardly rectifying potassium channel KCNH2 (Homo sapiens), Q12809. dofetilide IC70 present. AID 1511, 2009;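 active = activation above the mean of controls blocked by dofetilide plus 5 SD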;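 note: thallium influx through hERG after potassium depolarization seen as dye fluorescence rise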
KCNK9 block = KCNK9 potassium channel inhibitors, primary screen, HEK293 cells, thallium flux | hit rate 1.2% among 310,000 | B-score at 10 µM | FluxOR thallium flux fluorescence; active compounds read low | Potassium channel subfamily K member 9 (Homo sapiens), Q9NPC2;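 active = ratio B-score over 3 SD below the library mean, with starting fluorescence within 5 SD of its mean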;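 note: negative B-score means less thallium flux so channel inhibition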
Target sequence (Q9NPC2 whole entry, looked up): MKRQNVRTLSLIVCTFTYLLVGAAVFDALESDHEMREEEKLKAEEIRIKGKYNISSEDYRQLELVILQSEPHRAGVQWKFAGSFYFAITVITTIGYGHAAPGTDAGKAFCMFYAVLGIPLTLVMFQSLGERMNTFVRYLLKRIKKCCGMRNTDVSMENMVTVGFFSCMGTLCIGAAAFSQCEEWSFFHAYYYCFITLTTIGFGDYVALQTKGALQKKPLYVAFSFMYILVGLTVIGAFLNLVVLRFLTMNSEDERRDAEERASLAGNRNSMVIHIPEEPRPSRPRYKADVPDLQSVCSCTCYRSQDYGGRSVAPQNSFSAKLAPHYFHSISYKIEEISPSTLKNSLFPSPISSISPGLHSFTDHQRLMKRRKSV
KCNK9 inh conf = KCNK9 potassium channel inhibitors, confirmation, HEK293 cells, thallium flux, duplicate; shares compounds with KCNK9 block; FluxOR thallium flux fluorescence; inhibition, % at 10 µM; hit rate 43% among 4,900;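 active = thallium signal inhibited by more than 5 SD of the compound-free buffer control wells, on both duplicate plates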;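 note: 0% = assay buffer control wells without compound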
Kir21 sel = mouse Kir2.1 channel inhibition, confirmation, selectivity assay for KCNK9 modulator project, cell-based, HEK293, thallium flux; shares compounds with KCNK9 block; Kir2.1 cells, FluxOR thallium flux fluorescence; inhibition, % at 10 µM; hit rate 4% among 4,900;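 active = thallium signal drop more than 5 SD beyond the mean of the no-compound control wells, seen in both duplicate plates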;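 note: signal is fluorescence rise after thallium addition divided by baseline fluorescence; plate controls were assay buffer only for no effect and full block by chlorpromazine control for full effect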
KCNK9 uninduced = thallium flux in non-induced HEK293 cells, confirmation, counter-screen for KCNK9 inhibitor project, cell-based, second counter screen, non-induced KCNK9-HEK293. inhibition, % at 10 µM. AID 492997, 2010. FluxOR thallium flux. hit rate 40% among 4,900. shares compounds with KCNK9 block;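 active = thallium signal drop beyond 5 SD of the untreated control mean, on both duplicate plates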;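 note: plate controls were buffer only IC0 wells for no effect and SID17386958 at its maximal inhibitory level for full effect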
* = called active by the depositor; i = inactive; · = no result given. A selection: hits, their analogues and other compounds. The true share with any hit is near 4%.

SMILES | PHOSPHO1 inh | KCNK3 block | KCNQ1 inh | KCNQ1 pot | hERG protect | KCNK9 block | KCNK9 inh conf | Kir21 sel | KCNK9 uninduced
FC(F)(F)c1cc(Oc2ccccc2)nc(-c2ccccn2)n1 | 48 | i | i | i | -4 | i | · | · | ·
CCCCN(CC)C(=O)CSc1nc2ccccc2c(=O)n1CC1COc2ccccc2O1 (centres undefined) | 4 | i | i | i | -18 | i | i | i | i
Cc1ccccc1Nc1ncnc2c1cnn2-c1ccccc1 | 5 | i | i | i | -11 | -9.5* | i | i | i
Cc1ccc2oc(=O)n(CCOc3ccccc3C)c2c1 | 27 | i | i | i | -3 | i | · | · | ·
O=C(NCc1ccc(F)cc1)C1CCC(=O)N1C1CCCCC1 (centres undefined) | 32 | i | i | i | -14 | i | · | · | ·
CCOC(=O)c1c(-c2ccc(-c3ccccc3)cc2)csc1NC(=O)C1C2CCC(O2)C1C(=O)O (centres undefined) | -19 | i | i | i | -9 | i | i | i | i
O=S(=O)(c1ccccc1)N1N=C(c2cccs2)CC1c1ccc(Br)cc1 (centres undefined) | -3 | i | i | i | -11 | -13* | 37%* | i | 44%*
CCOC(=O)C1CCN(C(=O)c2ccc(Oc3cc(Cl)cc(Cl)c3)o2)CC1 | 32 | i | i | i | -1 | i | i | i | i
O=C(NCCSc1c(-c2ccccc2)[nH]c2ccccc12)c1cc2ccccc2oc1=O | -9 | i | i | i | -22 | i | · | · | ·
CC(=O)NC1(C(F)(F)F)NC(=O)N(c2ccc(F)cc2)C1=O (centres undefined) | 34 | i | i | i | -16 | i | · | · | ·
Cc1ccsc1C(=O)N1CCN(c2ccccn2)CC1 | 14 | i | i | i | -6 | -8.1* | i | i | i
Cc1cc(C)cc(CC(Cc2nc3ccccc3[nH]2)c2nc3ccccc3[nH]2)c1 (centres undefined) | 40 | i | 12* | i | -8 | -8.1* | 29%* | i | 37%*
COc1ccc(CCNC(=O)CN2C(=O)COc3ccc(S(=O)(=O)N4CCOCC4)cc32)c(OC)c1 | 37 | i | i | i | -6 | i | · | · | ·
Oc1ccc(C2=NN(c3ccccc3)C(c3ccc(F)cc3)C2)cc1 (centres undefined) | 42 | i | i | i | -7 | -12* | 42%* | i | 36%*
CN(C)CC/C=C1/c2ccccc2Sc2ccc(Cl)cc21 | 3 | i | i | i | -12 | i | i | i | i
COc1cc(/C=C2\C(=N)N3N=C(S(C)(=O)=O)SC3=NC2=O)cc(OC)c1OCCOc1cccc(C)c1 | 15 | i | i | i | -34 | i | i | i | i
Cc1ccc(S(=O)(=O)/N=C2/NC(=O)/C(=C/c3ccccc3)S2)cc1 | 22 | i | i | i | -9 | i | i | i | i
CCOC(=O)C1(Cc2ccc(OC)cc2)CCN(S(C)(=O)=O)CC1 | 51 | i | i | i | -4 | i | · | · | ·
CC(=O)c1cc2c(O)c(O)ccc2o1 | 11 | i | i | i | -7 | i | · | · | ·
O=C(O)CC1(C(=O)O)CCCC1 | · | i | · | · | · | · | · | · | ·
CC(C)CC(C)N1CCC(n2nccc2NC(=O)CCc2ccccc2)CC1 (centres undefined) | 22 | i | i | i | -3 | i | · | · | ·
Cc1ccccc1OCCNc1cc(N2CCNCC2)ccc1[N+](=O)[O-] | 40 | · | i | i | -23 | i | · | · | ·
NC(=O)c1ccc(Oc2ccc3c(c2)CCC3)c([N+](=O)[O-])c1 | 27 | i | i | i | -10 | i | i | i | i
